STEP block: inhibitors of human striatal-enriched phosphatase STEP; P54829; recombinant STEP, OMFP fluorogenic substrate, fluorescence; inhibition, % at 20 µM; 360,000 compounds, 0.25% hits;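 active = inhibition at 20 µM, scaled per plate between control wells, above about 37%, limit read from the data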;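 also: 0% = DMSO with enzyme and substrate and 100% = substrate only without enzyme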
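System: STEP phosphatase, cell-free reaction; Buffer or medium: Bis-Tris pH 6.0 buffer with DTT, detergent; Incubation: 20 min at room temperature, dark; Measured by: fluorescence, 480/540 nm.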
Rpn11 block: inhibitors of human proteasome Rpn11. inhibition, % at 20 µM. O00487. human 26S proteasome, Ub4-pepOG fluorescence polarization; 20S core pre-blocked with epoxomicin. 360,000 compounds, 0.59% hits;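 active = inhibition at 20 µM, scaled to each plate's controls, above about 33%, limit read from the data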
Target sequence (O00487 whole entry, looked up): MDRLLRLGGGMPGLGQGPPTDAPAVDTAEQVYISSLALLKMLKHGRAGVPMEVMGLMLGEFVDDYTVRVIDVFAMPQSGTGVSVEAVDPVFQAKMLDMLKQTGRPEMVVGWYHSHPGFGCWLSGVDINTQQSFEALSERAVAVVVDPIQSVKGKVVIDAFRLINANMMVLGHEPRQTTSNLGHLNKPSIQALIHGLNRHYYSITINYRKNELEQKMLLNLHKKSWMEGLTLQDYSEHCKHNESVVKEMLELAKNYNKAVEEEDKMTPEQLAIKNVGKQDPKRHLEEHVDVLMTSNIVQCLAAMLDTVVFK
SUMO1-SIM PPI: SUMO1-SIM interaction modulation | inhibition, % at 20 µM | 360,000 compounds, 0.33% hits | P63165 | SUMO1 binding to a labelled peptide, TR-FRET, 1 h | AID 602429; in the data active = inhibition above about 37%
LMPTP block: LMPTP (human) inhibition; P24666; recombinant LMPTP-A, OMFP fluorogenic substrate, fluorescence intensity; inhibition, % at 20 µM; 360,000 compounds, 0.22% hits; AID 651560;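 active = compounds that cut the enzyme signal by at least half of the control window in the single-dose screen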;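 also: plate controls were DMSO wells with enzyme plus substrate for no effect and substrate without enzyme for full effect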
Target sequence (P24666 whole entry, looked up): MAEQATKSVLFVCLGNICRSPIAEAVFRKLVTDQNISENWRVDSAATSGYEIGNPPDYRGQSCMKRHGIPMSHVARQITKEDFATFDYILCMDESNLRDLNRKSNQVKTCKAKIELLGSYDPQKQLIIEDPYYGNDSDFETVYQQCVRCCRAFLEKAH
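material = LMPTP-A | quantity = 0.625 nM enzyme | reagent = OMFP substrate, 400 µM final | buffer or medium = Bis-Tris pH 6.0, DTT, detergent | detection = endpoint fluorescence intensity from OMFP dephosphorylation | dosing = single 20 µM dose | read-out basis = % inhibition relative to no-enzyme and uninhibited control wells | control set = no-enzyme and uninhibited controls | timing = 50 min at room temperature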
Scp-1 inhibitor: blocks human Scp-1 phosphatase activity | Q9GZU7 | Recombinant Scp1, phosphopeptide, malachite green phosphate absorbance | inhibition, % at 20 µM | 340,000 compounds, 0.88% hits | AID 493091;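 active = inhibition above about 50% at 20 µM, limit read from the data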;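 also: plate controls were DMSO wells with enzyme for no effect and wells lacking enzyme for full effect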
Target sequence (Q9GZU7 76-261 limits assumed): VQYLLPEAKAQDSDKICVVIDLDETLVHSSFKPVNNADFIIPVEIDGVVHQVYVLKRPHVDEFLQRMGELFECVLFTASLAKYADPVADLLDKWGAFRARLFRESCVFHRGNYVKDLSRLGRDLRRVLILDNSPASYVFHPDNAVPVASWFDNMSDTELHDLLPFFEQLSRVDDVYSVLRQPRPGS
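Times: enzyme reaction 45 min at room temperature, colour 5 min, stabilisation 30 min. Material: SCP-1 catalytic fragment, aa 76-261. Medium: Acidic Tris acetate buffer with magnesium and detergent. Signal: colorimetric free-phosphate detection, absorbance 630 nm. Read-out basis: % inhibition of SCP-1 phosphate liberation. Reagent: Phosphorylated 17-residue peptide substrate.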
DNMT1 block: blocks human DNA methyltransferase DNMT1; P26358; DNMT1 molecular beacon, Hinp1I cleavage, fluorescence; inhibition (reported as % activation of signal), % at 10 µM; 360,000 compounds, 0.83% hits; in the data active = inhibition above about 50%
Scp1 confirm: confirmation of human Scp-1 phosphatase inhibitors. shares compounds with Scp-1 inhibitor. recombinant SCP-1 catalytic domain, phosphate release, malachite green absorbance. inhibition, % at 20 µM. 2,500 compounds, 61% hits;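 active = inhibition of at least 30% at 20 µM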;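 also: plate controls were DMSO with enzyme for no effect and buffer wells lacking enzyme for full effect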
MG interference: colorimetric interference in Scp-1 counter-screen; shares compounds with Scp-1 inhibitor; Colorimetric interference counterscreen, malachite green absorbance 630 nm; apparent inhibition (interference), % at 20 µM; 2,500 tested, under 10 active; AID 540313;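 active = inhibition of at least 30% at 20 µM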;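 also: compounds added after enzyme reaction finished so only phosphate colour detection is probed; plate controls were DMSO wells with completed Scp-1 reaction for no effect and substrate wells lacking enzyme for full effect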
Scp1 DSF: Scp-1 (human) binding by thermal shift. shares compounds with Scp-1 inhibitor. Recombinant SCP1, Sypro Orange thermal shift Tm. thermal shift relative to vanadate control, % at 40 µM. 1,500 compounds, 25% hits;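 active = substances whose mean melting-temperature shift, as a percentage of the reference inhibitor's shift, reaches about 5.3%, limit read from the data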;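 also: 0% = Tm of DMSO wells and 100% = Tm with sodium orthovanadate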
DNMT1 confirm: confirmation of human DNMT1 inhibitors; inhibition, % at 10 µM; shares compounds with DNMT1 block; 2,300 compounds, 8% hits; DNMT1 molecular beacon HinP1I cleavage, fluorescence;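 active = average inhibition of at least 30% in the single-concentration confirmation test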
DNMT1 interf: beacon fluorescence artifact counter-screen. shares compounds with DNMT1 block. DNMT1 molecular beacon spectral interference counterscreen, fluorescence 485/520. activation (fluorescence interference), % at 10 µM. 2,300 compounds, 1% hits. AID 602387;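 active = activation of at least 30% at 10 µM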;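 also: DNMT1 catalytic domain with a HinP1I cleavage step and a FAM/dabcyl DNA beacon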
Rpn11 confirm: Rpn11 inhibition confirmation, single concentration; AID 602318; inhibition, % at 20 µM; shares compounds with Rpn11 block; purified human 26S proteasome, Ub4-pepOG fluorescence polarization; proteasome pretreated with epoxomicin; 1,900 compounds, 29% hits
MMP-2 counter: MMP-2 (human) inhibition counter-screen | recombinant MMP-2, FRET peptide cleavage fluorescence | inhibition, % at 20 µM | AID 602330 | 1,900 compounds, 4% hits | shares compounds with Rpn11 block;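 also: human MMP-2 activated beforehand with APMA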
Thrombin FP: counter-screen for RPN11 inhibitors: inhibition of bovine thrombin | shares compounds with Rpn11 block | bovine thrombin cleavage of Ub4-pepOG, fluorescence polarization | 1,900 compounds, 13% hits | inhibition, % at 20 µM;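 active = mean inhibition at least 40% at 20 µM, or signal 3 deviations below plate average, so some actives read negative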;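 also: plate controls were thrombin with DMSO for no effect and buffer wells lacking thrombin for full effect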
STEP conf: STEP (human) phosphatase inhibition, single concentration confirmation; recombinant STEP, OMFP fluorogenic substrate, fluorescence; shares compounds with STEP block; 520 compounds, 32% hits; inhibition, % at 20 µM; call rule not given here;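 also: 0% = enzyme with substrate plus DMSO and 100% = substrate without enzyme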
* hit, by the source's call; · = no result shown; + = active, no number. This is a sample that favours compounds with a hit; in the whole collection about 2.3% have one here. Rule as the data show it, unless noted: active = inhibition above about 40%; inactive = the rest.

SMILES	STEP block	Rpn11 block	SUMO1-SIM PPI	LMPTP block	Scp-1 inhibitor	DNMT1 block	Scp1 confirm	MG interference	Scp1 DSF	STEP conf	others
CCCc1cc(=O)oc2cc(OCC(=O)Nc3ccc(S(N)(=O)=O)cc3)ccc12	69*	+	55*	84*	100*	32	85*	-8	2	65*	Rpn11 confirm=6;MMP-2 counter=67*;Thrombin FP=-10
CC(=O)N1N=C(c2ccccc2)CC1c1cccs1 (centres undefined)	1	-2	-4	-1	-12	3	·	·	·	·
CCOC(=O)c1c(NC(=O)CC(C)C)sc(C(C)=O)c1C	4	-14	-9	1	-15	4	·	·	·	·
COc1ccc2cc(C(=O)Nc3ccc(F)cc3)sc(=O)c2c1OC	49*	8	-4	38	56*	12	41*	-22	-15	14
O=C(N/N=C/c1ccc(Br)s1)c1cccc([N+](=O)[O-])c1	94*	·	31	91*	99*	71*	76*	-14	1	56*	DNMT1 confirm=1;DNMT1 interf=0
COc1ccc2cc(C(=O)Nc3ccc(Cl)cc3)sc(=O)c2c1OC	59*	188*	-2	1	92*	57*	65*	-13	-9	27	DNMT1 confirm=14;DNMT1 interf=0;Rpn11 confirm=39;MMP-2 counter=33;Thrombin FP=-12
Cc1ccc(C)c(OCC(=O)Nc2cccc(S(=O)(=O)NC3=NCCCCC3)c2)c1	0	1	13	1	4	-2	·	·	·	·
Cc1ccc(-c2c(NCCc3ccccc3)c(=O)c2=O)cc1	57*	3	5	26	89*	10	59*	-10	-9	9
NC1=NC2(CCCCC2)n2c(nc3ccccc32)N1	0	-11	0	22	-7	8	·	·	·	·
O=C(CSc1nnc2c(n1)[nH]c1ccc(F)cc12)NCc1ccc(F)cc1	60*	36	-2	12	65*	5	25	-10	·	-4
COc1ccc(NC(=O)Cn2nnc(C(=O)NCc3ccc(C)cc3)c2N)cc1OC	-3	2	0	0	2	1	·	·	·	·
Cc1ccc(NC(=O)CN2C(=O)S/C(=C\c3ccc(OCC(=O)O)c(Br)c3)C2=O)cc1	71*	-3	1	3	72*	33	58*	-16	1	61*
CCCCCCC(=O)Nc1cc2c(C)cc(=O)oc2cc1C	-16	1	1	-1	3	8	·	·	·	·
O=C(O)Cc1cccc(=O)c(O)c1C(=O)O	68*	-12	18	19	79*	86*	54*	-9	6.3*	88*
CC(=O)Nc1ccc(S(=O)(=O)NCC(=O)NNC(=O)COc2ccccc2Cl)cc1	0	2	-1	-1	-3	1	-25	-26	·	·
Cc1nn(-c2ccc(F)cc2)c(Cl)c1/C=N/NC(=O)c1ccc(O)cc1	0	-2	11	1	-4	4	·	·	·	·
N#C/C(=C\c1ccc(OC(=O)c2ccc(Br)s2)cc1)c1nc2ccccc2[nH]1	57*	58*	3	2	101*	82*	52*	0	5.5*	26	DNMT1 confirm=5;DNMT1 interf=-6;Rpn11 confirm=-8;MMP-2 counter=-13;Thrombin FP=-22
COc1cc([N+](=O)[O-])ccc1NC(=O)CCN1C(=O)C2C3CCC(C3)C2C1=O (centres undefined)	6	-7	-21	-3	-5	0	·	·	·	·
CCOC(=O)CCC(NC(=O)CCCCC(=O)NC(CCC(=O)OCC)C(=O)OCC)C(=O)OCC (centres undefined)	-1	0	0	-2	1	2	·	·	·	·
CCn1ncc([C@@H]2C[C@H]3CN(Cc4cccc(Cl)c4)C(=O)[C@]34CCCN24)c1C	0	18	-2	1	-1	2	·	·	·	·
COc1ccc(/C=C(\C#N)C(=O)NCC2CCCO2)cc1OC (centres undefined)	-1	0	-20	-2	-4	9	·	·	·	·
Cc1cccc(Nc2nn3c(=O)c4ccccc4nc3s2)c1	96*	126*	7	47	106*	94*	69*	-22	-10	29*	DNMT1 confirm=13;DNMT1 interf=3;Rpn11 confirm=46*;MMP-2 counter=37;Thrombin FP=-19
NC(=O)C1CCN(c2nc(-c3cccc(Cl)c3)cs2)CC1	0	-4	-7	0	-8	-3	·	·	·	·
O=C(CSc1nc2[nH]ncc2c(=O)[nH]1)Nc1ccccc1F	-3	-2	4	-1	-3	-3	·	·	·	·
CC(/C=N/NC(=O)c1ccc(Br)cc1)=C\c1ccccc1	55*	19	-4	55*	94*	50*	89*	-3	-21	-2	DNMT1 confirm=1;DNMT1 interf=2
Cc1ccc(NC(=O)c2ccc3nc(N4CCOCC4)sc3c2)c(Cl)c1	84*	6	5	0	-10	53*	·	·	·	54*	DNMT1 confirm=-2;DNMT1 interf=-4
CC(NC(=O)OCc1ccccc1)C(=O)NCC(=O)NC(Cc1ccc(OC(C)(C)C)cc1)C(=O)OC(C)(C)C (centres undefined)	-1	-7	-2	-1	-11	-5	·	·	·	·
CCc1ccc(C2C(C#N)=C(N)SC(N)=C2C#N)cc1	-21	·	-30	0	-3	-10	·	·	·	·
